Assay results taken from ChEMBL document CHEMBL1938297, “Synthesis, radiofluorination and pharmacological evaluation of a fluoromethyl spirocyclic PET tracer for central σ1 receptors and comparison with fluoroalkyl homologs” (Bioorg Med Chem, 2012).

How the values were obtained:
[1] = Biodistribution in CD1 mouse intestinal content at 300 kBq, iv after 120 mins by gamma counting; format: ADME, organism-based, Intestine; conditions: in vivo, 2 h
Summary of the method: (§1)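 Female CD-1 mice received the 18F tracer iv at 300 kBq in 0.9% NaCl containing 5% ethanol; 3–6 animals per time point (5, 30, 60, 120 min p.i.). Animals anaesthetized, blood and urine collected, killed by cervical luxation, organs dissected and weighed, counted in calibrated gamma counter. %ID/g = tissue counts / initial dose counts / tissue weight; mean with SD.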

Liver [2] = experiment: Biodistribution in CD1 mouse liver at 300 kBq, iv after 5 mins by gamma counting; format: ADME, organism-based; conditions: in vivo; summary of the method: as §1
Mus musculus [3] = experiment: Biodistribution in CD1 mouse gonads at 300 kBq, iv after 60 mins by gamma counting; format: ADME, organism-based, Gonad; conditions: in vivo, 1 h
Summary of the method: (§2)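 Female CD-1 mice received [18F]1 (300 kBq) i.v.; 3–6 animals per time point anesthetized at 5, 30, 60 or 120 min p.i., blood and urine collected, animals euthanized by cervical dislocation, organs dissected and weighed. Radioactivity counted in a calibrated gamma counter; % ID/g = tissue counts / initial dose counts / tissue weight; means with SD.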

Mus musculus [4] = experiment: Biodistribution in CD1 mouse fat at 300 kBq, iv after 30 mins by gamma counting; format: ADME, organism-based, Adipose tissue; conditions: in vivo, 0.5 h; summary of the method: as §2
Mus musculus [5] = experiment: Biodistribution in CD1 mouse small intestine at 300 kBq, iv after 30 mins by gamma counting; format: ADME, organism-based; conditions: in vivo, 0.5 h; summary of the method: as §1
Mus musculus [6] = experiment: Biodistribution in CD1 mouse large intestine at 300 kBq, iv after 60 mins by gamma counting; format: ADME, organism-based; conditions: in vivo, 1 h; summary of the method: as §1
Stomach [7] = experiment: Biodistribution in CD1 mouse stomach at 300 kBq, iv after 30 mins by gamma counting; format: ADME, organism-based; conditions: in vivo, 0.5 h; summary of the method: as §1
Mus musculus [8] = experiment: Biodistribution in CD1 mouse small intestine at 300 kBq, iv after 60 mins by gamma counting; format: ADME, organism-based; conditions: in vivo, 1 h; summary of the method: as §1
Femur [9] = experiment: Biodistribution in CD1 mouse flushed femur at 300 kBq, iv after 120 mins by gamma counting; format: ADME, organism-based; conditions: in vivo, 2 h; summary of the method: as §2
Brain = experiment: Biodistribution in CD1 mouse brain at 300 kBq, iv after 60 mins by gamma counting; format: ADME, organism-based; conditions: in vivo, 1 h; summary of the method: as §2
Mus musculus [10] = experiment: Biodistribution in CD1 mouse thymus at 300 kBq, iv after 30 mins by gamma counting; format: ADME, organism-based; conditions: in vivo, 0.5 h; summary of the method: as §1
Blood = experiment: Biodistribution in CD1 mouse blood at 300 kBq, iv after 5 mins by gamma counting; format: ADME, organism-based; conditions: in vivo; summary of the method: as §2
Heart [11] = experiment: Biodistribution in CD1 mouse heart at 300 kBq, iv after 120 mins by gamma counting; format: ADME, organism-based; conditions: in vivo, 2 h; summary of the method: as §1
Mus musculus [12] = experiment: Biodistribution in CD1 mouse adrenals at 300 kBq, iv after 60 mins by gamma counting; format: ADME, organism-based, Adrenal gland; conditions: in vivo, 1 h; summary of the method: as §2
Kidney = experiment: Biodistribution in CD1 mouse kidney at 300 kBq, iv after 5 mins by gamma counting; format: ADME, organism-based; conditions: in vivo; summary of the method: as §1
Liver [13] = experiment: Biodistribution in CD1 mouse liver at 300 kBq, iv after 60 mins by gamma counting; format: ADME, organism-based; conditions: in vivo, 1 h; summary of the method: as §1
Mus musculus [14] = experiment: Biodistribution in CD1 mouse gonads at 300 kBq, iv after 5 mins by gamma counting; format: ADME, organism-based, Gonad; conditions: in vivo; summary of the method: as §2
Mus musculus [15] = experiment: Biodistribution in CD1 mouse thymus at 300 kBq, iv after 60 mins by gamma counting; format: ADME, organism-based; conditions: in vivo, 1 h
Summary of the method: (§3)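 Female CD-1 mice received 300 kBq of the radiotracer i.v.; 3–6 animals per time point were anaesthetised at 5, 30, 60 or 120 min p.i. Blood and urine were collected, animals were killed by cervical dislocation, and organs were dissected and weighed. Activity was counted in a calibrated gamma counter and expressed as % injected dose per g wet tissue, mean with SD.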

Lung [16] = experiment: Biodistribution in CD1 mouse lung at 300 kBq, iv after 5 mins by gamma counting; format: ADME, organism-based; conditions: in vivo; summary of the method: as §1
Mus musculus [17] = experiment: Biodistribution in CD1 mouse gonads at 300 kBq, iv after 120 mins by gamma counting; format: ADME, organism-based, Gonad; conditions: in vivo, 2 h; summary of the method: as §2
Femur [18] = experiment: Biodistribution in CD1 mouse femur at 300 kBq, iv after 5 mins by gamma counting; format: ADME, organism-based; conditions: in vivo; summary of the method: as §2
Mus musculus [19] = experiment: Biodistribution in CD1 mouse facial nucleus in brain saggital section at 24 MBq, iv at 45 mins by autoradiography; format: ADME, organism-based; conditions: in vivo, 0.75 h
Summary of the method: (§4)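 Female CD-1 mouse given [18F]1 (24 MBq) i.v. and sacrificed at 45 min. Brain hemispheres frozen in isopentane (−35 °C), cut into 12 µm sagittal cryosections, thaw-mounted, air-dried and exposed to 18F-sensitive storage phosphor screens. Anterior olfactory bulb served as nontarget region for target-to-nontarget ratios.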

Lung [20] = experiment: Biodistribution in CD1 mouse lung at 300 kBq, iv after 120 mins by gamma counting; format: ADME, organism-based; conditions: in vivo, 2 h; summary of the method: as §1
[21] = Biodistribution in CD1 mouse urine at 300 kBq, iv after 120 mins by gamma counting; format: ADME, organism-based; conditions: in vivo, 2 h; summary of the method: as §3
Stomach [22] = experiment: Biodistribution in CD1 mouse stomach at 300 kBq, iv after 60 mins by gamma counting; format: ADME, organism-based; conditions: in vivo, 1 h; summary of the method: as §1
[23] = Metabolic stability in CD1 mouse brain homogenate assessed as compound remaining at 191 MBq, iv after 60 mins by radio-HPLC/TLC analysis; format: ADME, organism-based; conditions: read-out: Stability
Summary of the method: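 Female CD-1 mice were injected with the radiotracer via the tail vein and killed at 30 or 60 min p.i. Whole brains (n = 2 per time) were homogenised in 50 mM TRIS–HCl pH 7.4 at 4 °C and extracted twice with ice-cold acetonitrile. Concentrated extracts were analysed by radio-HPLC and radio-TLC to give % parent versus radiometabolites.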

Mus musculus [24] = experiment: Biodistribution in CD1 mouse dorsomedial hyphalmus in brain saggital section at 24 MBq, iv at 45 mins by autoradiography; format: ADME, organism-based; conditions: in vivo, 0.75 h; summary of the method: as §4
Lung [25] = experiment: Biodistribution in CD1 mouse lung at 300 kBq, iv after 60 mins by gamma counting; format: ADME, organism-based; conditions: in vivo, 1 h; summary of the method: as §1
Mus musculus [26] = experiment: Biodistribution in CD1 mouse thymus at 300 kBq, iv after 120 mins by gamma counting; format: ADME, organism-based; conditions: in vivo, 2 h; summary of the method: as §1
Mus musculus [27] = experiment: Biodistribution in CD1 mouse fat at 300 kBq, iv after 60 mins by gamma counting; format: ADME, organism-based, Adipose tissue; conditions: in vivo, 1 h; summary of the method: as §2
Mus musculus [28] = experiment: Biodistribution in CD1 mouse small intestine at 300 kBq, iv after 120 mins by gamma counting; format: ADME, organism-based; conditions: in vivo, 2 h; summary of the method: as §1
[29] = Chemical stability of the compound in 0.01 M Tris-HCl at pH 7.4 assessed as compound remaining after 2 hrs by radio-HPLC/TLC analysis; format: physicochemical; conditions: read-out: Stability
Summary of the method: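 Radiotracer incubated 120 min at 40 °C in 0.9% NaCl (pH 7.2), phosphate-saline (0.1 M sodium phosphate, 0.15 M NaCl, pH 7.2) or 0.01 M TRIS–HCl (pH 7.4 at 21 °C). Aliquots were taken at set times and analysed by radio-TLC on silica and by gradient radio-HPLC on RP-18 (MeCN/20 mM ammonium acetate, 254 nm), giving % unchanged tracer; n = 2.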

Muscle tissue = experiment: Biodistribution in CD1 mouse muscle at 300 kBq, iv after 60 mins by gamma counting; format: ADME, organism-based; conditions: in vivo, 1 h; summary of the method: as §1
Femur [30] = experiment: Biodistribution in CD1 mouse flushed femur at 300 kBq, iv after 30 mins by gamma counting; format: ADME, organism-based; conditions: in vivo, 0.5 h; summary of the method: as §2
Heart [31] = experiment: Biodistribution in CD1 mouse heart at 300 kBq, iv after 60 mins by gamma counting; format: ADME, organism-based; conditions: in vivo, 1 h; summary of the method: as §1
Spleen [32] = experiment: Biodistribution in CD1 mouse spleen at 300 kBq, iv after 120 mins by gamma counting; format: ADME, organism-based; conditions: in vivo, 2 h; summary of the method: as §1
Spleen [33] = experiment: Biodistribution in CD1 mouse spleen at 300 kBq, iv after 5 mins by gamma counting; format: ADME, organism-based; conditions: in vivo; summary of the method: as §1
Femur [34] = experiment: Biodistribution in CD1 mouse flushed femur at 300 kBq, iv after 5 mins by gamma counting; format: ADME, organism-based; conditions: in vivo; summary of the method: as §2

Molecule [18F]CC1OC2(CCN(Cc3ccccc3)CC2)c2ccccc21 (stereo not drawn) has a Drug uptake [1] of 1.96 % ID/g, a Drug uptake (Liver [2]) of 5.31 % ID/g and a Drug uptake (Mus musculus [3]) of 3.28 % ID/g. The Drug uptake (Mus musculus [4]) was 1.82 % ID/g, the Drug uptake (Mus musculus [5]) was 18.82 % ID/g and the Drug uptake (Mus musculus [6]) was 0.92 % ID/g. It also gave a Drug uptake (Stomach [7]) of 3.52 % ID/g, a Drug uptake (Mus musculus [8]) of 23.46 % ID/g and a Drug uptake (Femur [9]) of 1.29 % ID/g. For the same molecule, the Drug uptake (Brain) was 2.99 % ID/g, the Drug uptake (Mus musculus [10]) was 4.83 % ID/g and the Drug uptake (Blood) was 0.73 % ID/g. It also gave a Drug uptake (Heart [11]) of 3.05 % ID/g, a Drug uptake (Mus musculus [12]) of 7.48 % ID/g and a Drug uptake (Kidney) of 14.93 % ID/g. The Drug uptake (Liver [13]) was 3.98 % ID/g, the Drug uptake (Mus musculus [14]) was 3.26 % ID/g and the Drug uptake (Mus musculus [15]) was 2.5 % ID/g. The Drug uptake (Lung [16]) was 18.01 % ID/g, the Drug uptake (Mus musculus [17]) was 3.55 % ID/g and the Drug uptake (Femur [18]) was 2.32 % ID/g. The Drug uptake (Mus musculus [19]) was “Active”, the Drug uptake (Lung [20]) was 6.82 % ID/g and the Drug uptake [21] was 56.46 % ID/g. For the same molecule, the Drug uptake (Stomach [22]) was 1.77 % ID/g, the remaining at 1 h [23] was 79% and the Drug uptake (Mus musculus [24]) was “Active”. The Drug uptake (Lung [25]) was 8.32 % ID/g, the Drug uptake (Mus musculus [26]) was 2.52 % ID/g and the Drug uptake (Mus musculus [27]) was 2.02 % ID/g. It also gave a Drug uptake (Mus musculus [28]) of 25.9 % ID/g, a remaining at 2 h [29] of 100% and a Drug uptake (Muscle tissue) of 0.97 % ID/g. It also gave a Drug uptake (Femur [30]) of 1.42 % ID/g, a Drug uptake (Heart [31]) of 2.96 % ID/g and a Drug uptake (Spleen [32]) of 4.84 % ID/g. It also gave a Drug uptake (Spleen [33]) of 6.23 % ID/g and a Drug uptake (Femur [34]) of 2.09 % ID/g.
